“And” between values parts separate entries of the source, which are not always exact repeats. Identical values can stand only once.
Experiments:
[1] = In vitro growth inhibition against C-26 cells incubated for 4 hr using cytotoxicity assay; assay type: functional, cell-based, Mus musculus
Summary of the method: (§1)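 Methylene blue staining assay. Exponentially growing cells plated, incubated 24 h, then drugs added at various concentrations (saline for controls), four wells per variant. Drug exposure 4, 24 or 72 h, then washed and grown in fresh medium to 72 h total. Cells fixed in 2.5% glutaraldehyde, stained with 1% MB in 0.1 M borate pH 8.5, dye extracted with 0.1 N HCl at 37 °C, OD read at 620 nm. IC50 given as mean ± SD from at least two experiments.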

[2] = In vitro growth inhibition against C-26 cells incubated for 72 hr using cytotoxicity assay; assay type: functional, cell-based, Mus musculus; summary of the method: as §1
OV-1063 [3] = experiment: In vitro growth inhibition against OV-1063 cells incubated for 4 hr using cytotoxicity assay; assay type: functional, cell-based, Homo sapiens; summary of the method: as §1
OV-1063 [4] = experiment: In vitro growth inhibition against OV-1063 cells incubated for 24 hr using cytotoxicity assay; assay type: functional, cell-based, Homo sapiens; summary of the method: as §1
OV-1063 [5] = experiment: In vitro growth inhibition against OV-1063 cells incubated for 72 hr using cytotoxicity assay; assay type: functional, cell-based, Homo sapiens; summary of the method: as §1
[6] = In vitro growth inhibition against C-26 cells incubated for 24 hr using cytotoxicity assay; assay type: functional, cell-based, Mus musculus; summary of the method: as §1
[7] = Solubility was determined in DDW(double distilled water) at 37 degrees Centigrade; assay type: physicochemical; conditions: buffer

cis-[ptcl2(NH3)(4-pic)]
IC50 [1]: 12 µM and 5.1 µM
IC50 [2]: 11 µM and 3.7 µM
IC50 (OV-1063 [3]): 18 µM and 6 µM
IC50 (OV-1063 [4]): 16 µM and 5.1 µM
IC50 (OV-1063 [5]): 14 µM and 4 µM
IC50 [6]: 11 µM and 4.7 µM

trans-[ptcl2(4-pic)(pip)]
IC50 [1]: 4.5 µM
IC50 [2]: 1.75 µM
Solubility [7]: 30 µg/mL
IC50 (OV-1063 [3]): 6.5 µM
IC50 (OV-1063 [4]): 6 µM
IC50 (OV-1063 [5]): 4.5 µM
IC50 [6]: 2.5 µM

trans-[ptcl2(4-pic)(pz)] HCl
IC50 [1]: 5.5 µM
IC50 [2]: 3.5 µM
Solubility [7]: 7500 µg/mL
IC50 (OV-1063 [3]): 7.4 µM
IC50 (OV-1063 [4]): 6 µM
IC50 (OV-1063 [5]): 5.1 µM
IC50 [6]: 4.5 µM

TRANSPLATIN
IC50 [1]: 64 µM
IC50 [2]: 41 µM
Solubility [7]: 240 µg/mL
IC50 (OV-1063 [3]): 81 µM
IC50 (OV-1063 [4]): 73 µM
IC50 (OV-1063 [5]): 52 µM
IC50 [6]: 46 µM

CISPLATIN
IC50 [1]: 1.5 µM
IC50 [2]: 0.2 µM
Solubility [7]: 2100 µg/mL
IC50 (OV-1063 [3]): 2 µM
IC50 (OV-1063 [4]): 0.7 µM
IC50 (OV-1063 [5]): 0.5 µM
IC50 [6]: 0.6 µM

From ChEMBL document CHEMBL1135653, “Novel apoptosis-inducing trans-platinum piperidine derivatives: synthesis and biological characterization” (J Med Chem, 2002)
